# Test results reported in PubChem BioAssay.
# Calls of active or inactive are those of the source.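 The calls were made as follows, unless noted: active = viability at or under a set limit in both replicates, limit being median viability minus 3 SD (cut at about 48% in these data, passing the limit was not always enough); inconclusive = at or under the limit in just one replicate; inactive = at or above the limit in both replicates.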
# Legend:
# [1] = HUVEC growth inhibition – cell-based, human, primary screen (AID 575;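 active = viability at or below 30% in both replicate assays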;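 also: 100% = median of untreated cell wells with 0.1% DMSO on each plate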); settings: HUVEC proliferation, CellTiter-Glo luminescence, 72 h; at 10 µM; stronger effect = lower value
# In short: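 Test system: primary human umbilical vein endothelial cells. Quantity: 1250 cells/well. Compound: single 10 µM dose, 0.1% DMSO, from 5x medium stock. Timing: 72 h treatment at 37 °C. Detection: ATP-based CellTiter-Glo luminescent read. Benchmarks: vehicle and MePR control wells. Format: 384-well plates coated with collagen.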
# [2] = H69AR cell proliferation blockers – human, duplicate replicates, primary screen (AID 580); settings: H69AR lung tumor cells viability, ATP luminescence, 72 h; at 10 µM; stronger effect = lower value;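 also: 100% = mean luminescence of untreated wells and 0% = no signal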
# [3] = MRP1 drug-resistance reversers in H69AR cells – cell-based, doxorubicin co-treatment, pilot screen (AID 601;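 active = viability loss from added drug above about 55%, and viability with drug at most 40%, in both replicates, limit read from the data, passing the limit was not always enough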); settings: CellTiter-Glo, 72 h, at 10 µM; for differential viability (reversal): stronger effect = higher value
# [4] = yeast transport mutant growth inhibition pilot in 384-well plates, post-Golgi transport modulator project (AID 636; in the data active = inhibition above about 31%); settings: absorbance 615 nm, about 18 h, stronger effect = higher value
# [5] = growth suppression of yeast trafficking mutant, preliminary HTS, modulators of trafficking downstream of Golgi apparatus project, 1536-format plate, OD 615 nm (AID 637; in the data active = inhibition above about 30%); settings: yeast transport mutant growth, absorbance 615 nm, 18 h; stronger effect = higher value
# [6] = H69AR cells + 2 uM doxorubicin, measured here: viability with 2 uM doxorubicin, stronger effect = lower value
# [7] = H69AR cells, compound alone cytotoxicity
Compound,viability [1],viability [2],differential viability (reversal) ([3]; H69AR cells + 2 uM doxorubicin),"viability [3, 6] [%]","viability [3, 7] [%]",inhibition [4],inhibition [5]
CCOc1ccc2cc(C#N)c(SCC(=O)N3CCC(C)CC3)nc2c1,43.5% (inactive),34.4% (active),0.44% (inactive),33.9,34.4,-8.8% (inactive),-1.11% (inactive)
O=C(c1nc2n(n1)C(c1ccc(Cl)cc1)C=C(c1ccccc1)N2)N1CCOCC1 (stereo not given),96.9% (inactive),91.9% (inactive),-6.89% (inactive),98.8,91.9,-1.18% (inactive),-1.9% (inactive)
COc1ccc(C)cc1NC(=O)CCN1CCCC1,105% (inactive),97.5% (inactive),9.77% (inactive),87.7,97.5,-6.13% (inactive),1.11% (inactive)
CCOC(=O)c1c(COC(=O)c2ccco2)nc2ccccc2[n+]1[O-],90.3% (inactive),87.2% (inactive),2.55% (inactive),84.6,87.2,-5.73% (inactive),3.97% (inactive)
Cc1ccc2nc(CSc3nnc(-c4ccco4)n3-c3ccccc3)cc(=O)n2c1,109% (inactive),87.2% (inactive),-10.8% (inactive),98,87.2,4.81% (inactive),16.4% (inactive)
O=c1c2ccc(-c3nnc4n3-c3ccccc3SC4)cc2nc2n1CCCCC2,94.9% (inactive),94.4% (inactive),8.88% (inactive),85.5,94.4,-5.33% (inactive),6.83% (inactive)
CN1CCN(S(=O)(=O)c2ccc(NC(=O)c3ccc(F)cc3)cc2)CC1,94.2% (inactive),96.8% (inactive),7.89% (inactive),88.9,96.8,-4% (inactive),-5.08% (inactive)
Cc1cc2c(c(=O)n1CCN(C)C)C(c1ccncc1)C(C#N)=C(N)O2 (stereo not given),103% (inactive),103% (inactive),0.98% (inactive),102,103,-2.37% (inactive),-6.51% (inactive)
COCCCNC(=O)CC(NS(=O)(=O)c1ccc(Cl)cc1)c1ccco1 (stereo not given),106% (inactive),87.5% (inactive),2.94% (inactive),84.6,87.5,-0.91% (inactive),-3.02% (inactive)
CSc1n[nH]c(NCc2ccccc2)n1,96.5% (inactive),96.8% (inactive),0.755% (inactive),96.1,96.8,-5.13% (inactive),1.43% (inactive)
COc1ccc(NC(=O)c2ccco2)cc1NC(=O)c1cccs1,92.2% (inactive),88.5% (inactive),-3.49% (inactive),92,88.5,0.13% (inactive),13.8% (inactive)
COc1ccc(C)cc1-n1nnnc1SCC(=O)NC(=O)NCc1ccco1,90.9% (inactive),87.3% (inactive),9.23% (inactive),78.1,87.3,-1.69% (inactive),3.17% (inactive)
COC(=O)c1ccccc1NC(=O)c1noc2c1CC(C(C)(C)C)CC2 (stereo not given),112% (inactive),107% (inactive),14.2% (inactive),92.9,107,-1.17% (inactive),0.63% (inactive)
COc1ccc(OC)c(NC(=O)Cc2coc3ccc(C)cc23)c1,76.7% (inactive),82.1% (inactive),3.86% (inactive),78.3,82.1,-6.05% (inactive),0.48% (inactive)
CC(=O)Nc1ccc(NC2=CC(=O)CC(C)(C)C2)cc1,109% (inactive),109% (inactive),24.2% (inactive),85,109,-3.38% (inactive),5.08% (inactive)
CN(C(=O)c1c(Cl)nc2sccn12)C1CCCCC1,106% (inactive),93.9% (inactive),16.4% (inactive),77.5,93.9,-5.53% (inactive),-5.4% (inactive)
Cc1ccccc1NC(=O)c1ccccc1,103% (inactive),99.6% (inactive),11.8% (inactive),87.8,99.6,-5.92% (inactive),2.7% (inactive)
Cc1ccc(C)c(SCC(=O)Nc2nnc(-c3ccccc3)o2)c1,48.4% (inactive),74.9% (inactive),-0.675% (inactive),75.6,74.9,-3.64% (inactive),-1.27% (inactive)
Cc1cc(C)cc(Nc2ncc3c(n2)CC(c2ccco2)CC3=O)c1 (stereo not given),86.1% (inactive),88.3% (inactive),1% (inactive),87.3,88.3,-6.67% (inactive),3.17% (inactive)
COC(=O)Cn1c2ccccc2c2nc(C)sc21,87.2% (inactive),92.7% (inactive),1.14% (inactive),91.5,92.7,-0.8% (inactive),-3.65% (inactive)

Compound,viability [1],viability [2],differential viability (reversal) ([3]; H69AR cells + 2 uM doxorubicin),"viability [3, 6] [%]","viability [3, 7] [%]",inhibition [4],inhibition [5]
CCC(=O)n1nc(-c2ccco2)nc1N,113% (inactive),110% (inactive),11.3% (inactive),98.2,110,0.53% (inactive),5.4% (inactive)
CCN1C(=O)/C(=C/N2CCc3ccccc32)SC1=S,98.3% (inactive),58.5% (inactive),-3.35% (inactive),61.9,58.5,-2.63% (inactive),0.95% (inactive)
COc1ccc(-c2coc3c(CN4CCCCC4)c(O)c(CN4CCCCC4)c(O)c3c2=O)cc1,76.7% (inactive),1.48% (active),-0.025% (inactive),1.5,1.48,0% (inactive),6.19% (inactive)
CN(C)S(=O)(=O)Nc1ccccc1C(N)=O,90.8% (inactive),98.4% (inactive),13.8% (inactive),84.6,98.4,-6% (inactive),0.63% (inactive)
CCCn1c(SCC(=O)NCc2ccco2)nc2c1c(=O)n(C)c(=O)n2C,87.6% (inactive),94.4% (inactive),15.9% (inactive),78.5,94.4,-7.87% (inactive),2.38% (inactive)
COc1ccc(N2C(=O)CC(N3CCN(S(=O)(=O)c4c(F)cccc4F)CC3)C2=O)cc1OC (stereo not given),107% (inactive),103% (inactive),8.42% (inactive),94.3,103,-2.34% (inactive),-6.35% (inactive)
C=C(C)CSc1nnc2[nH]c(=O)cc(N)n12,65.8% (inactive),87.9% (inactive),13.4% (inactive),74.5,87.9,-2.63% (inactive),7.62% (inactive)
CC1CCN(C(=O)CSc2nnc(-c3cccnc3)n2C2CCCCC2)CC1,112% (inactive),97.5% (inactive),-3.36% (inactive),101,97.5,-2.76% (inactive),0.16% (inactive)
CC1(C)CC(=O)C=C(NCCN2CCN(C(=O)Nc3ccccc3)CC2)C1,103% (inactive),96.4% (inactive),6.64% (inactive),89.8,96.4,-5.07% (inactive),3.97% (inactive)
COc1ccc(CCNS(=O)(=O)c2ccc3c(c2)OCCO3)cc1,109% (inactive),103% (inactive),10.1% (inactive),92.6,103,-0.53% (inactive),-3.17% (inactive)
Cc1ccc(NC(=O)C2CCCNC2=O)nc1 (stereo not given),106% (inactive),97.8% (inactive),3.79% (inactive),94,97.8,-0.13% (inactive),-2.7% (inactive)
CCc1nccn1S(=O)(=O)c1ccc2ccc(C)cc2c1,105% (inactive),91.3% (inactive),-2.18% (inactive),93.5,91.3,2.24% (inactive),-3.49% (inactive)
O=S1(=O)C=C(Sc2nnc(-c3ccccc3)o2)c2ccccc21,42.9% (inactive),1.65% (active),0.375% (inactive),1.27,1.65,57% (active),95.8% (active)
CCOC(=O)N1CCN(C(=O)Nc2ccc(Cl)cc2)CC1,97.7% (inactive),98.3% (inactive),14.8% (inactive),83.4,98.3,-3.55% (inactive),4.6% (inactive)
CC(NS(=O)(=O)c1ccc(OCC(=O)N2CCOCC2)c(Cl)c1)c1ccccc1 (stereo not given),94.9% (inactive),94.7% (inactive),0.355% (inactive),94.4,94.7,-6.53% (inactive),4.76% (inactive)
O=C(O)C1CC(=O)N(c2ccc(OCc3c(F)cccc3Cl)cc2)C1 (stereo not given),105% (inactive),105% (inactive),4.8% (inactive),101,105,-0.52% (inactive),-1.9% (inactive)
COc1ccc(C(F)(F)F)cc1NC(=O)c1nc2nc(C)cc(C(F)F)n2n1,94% (inactive),79.9% (inactive),-3.77% (inactive),83.7,79.9,-1.56% (inactive),-0.16% (inactive)
COC(=O)c1ccc2c(c1)C(=O)N(C1CCCCC1)C2=O,105% (inactive),104% (inactive),7.39% (inactive),96.7,104,-2.93% (inactive),1.11% (inactive)
c1ccc(-c2nc3nonc3c3nc4ccccc4n23)cc1,93.8% (inactive),88.8% (inactive),-1.96% (inactive),90.8,88.8,-6.27% (inactive),1.9% (inactive)
Cc1ccccc1CN1CCN(C(=O)c2cccc(F)c2)CC1,94.7% (inactive),101% (inactive),4.51% (inactive),96.9,101,-1.87% (inactive),-0.16% (inactive)
